The text below walks through data of PubChem BioAssay AID743061 (The Scripps Research Institute Molecular Screening Center, 2013).

In general, inhibition refers to the change of the read-out against control, counted positive when it falls.

SMILES strings stand for the structures. “And” between values parts separate entries of the source, which are not always exact repeats. Equal values may be shown once.

This assay deals with Methionine--tRNA ligase, mitochondrial (Homo sapiens) (UniProt Q96GW9). Kind of assay: human mtMetRS tRNA charging inhibition – biochemical, radioactivity, round 1, selectivity assay for T. brucei MetRS inhibitor project, late-stage follow-up (AID 743061).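 Note: 0% = DMSO with full reaction and 100% = DMSO wells lacking tRNA.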 Particulars: recombinant human mtMetRS, [3H]Met tRNA charging, at 10 µM, stronger effect = higher value. A digest of the protocol:
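Material – recombinant human mitochondrial methionyl-tRNA synthetase (MetRS) · Input – 13 nM enzyme · Also added – 240 nM [3H]methionine with bulk E. coli tRNA acceptor · Compound dosing – 10 and 1 µM · Schedule – 15 min preincubation, 1 h reaction, room temperature · Detection – scintillation counts of TCA-precipitated charged tRNA on filters · Benchmarks – high DMSO, low without tRNA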
As for `Cc1ccc(C(=O)NCCc2nc3ccccc3[nH]2)cc1C`, the inhibition worked out at 1.68%.

With `COc1ccccc1NS(=O)(=O)c1cccc(NC(=O)Nc2ccccc2)c1`, the inhibition is 19.1%.

In the case of `CNC(=S)N(CCc1ccccc1)C1CC(=O)N(c2ccc(Br)cc2)C1=O` (centres undefined), the inhibition worked out at 83.7%.

As to `CC(CC(=O)Nc1cccc(Br)c1)=NNC(=O)c1ccc(O)cc1O`, the inhibition stood at 4.55%.

For the compound `O=C(Nc1ccc(F)c(Cl)c1)C1CC(=O)n2c(nc3ccccc32)N1` (centres undefined), the inhibition is 4.32% and 12.5%.

Turning to `Brc1cnc2nc(SCc3nc4ccccc4[nH]3)[nH]c2c1`, the inhibition is -14.2%.

Turning to `O=C(NNC(=O)c1cc(-c2ccc(Cl)c(Cl)c2)nc2ccccc12)Nc1ccccc1`, the inhibition was -11.2%.

On to `CCc1ccc2[nH]c3nc(SCC(=O)NCc4cccc(OC)c4)nnc3c2c1`, for which the inhibition was found to be 13.1%.

Take `CCN(CCc1nc2ccc(C)cc2[nH]1)C(=O)c1ccc2ncccc2c1`: the inhibition was 1.1%.

Regarding `O=C1[C@@H]2Cc3c([nH]c4ccccc34)C(c3cccc([N+](=O)[O-])c3)N2C(=O)CN1CCCO` (some centres undefined), the inhibition turned out to be 4.46%.

For `COc1ccc2[nH]c3nc(SCC(=O)Nc4ccc5c(c4)OCO5)nnc3c2c1`, the inhibition turned out to be 24.5%.

Turning to `CC(=O)c1cn(CC(=O)Nc2cccc(C(F)(F)F)c2)c2ccccc12`, the inhibition is -0.68%.

Consider `O=C(Cn1cnc2ccccc21)Nc1cccc([N+](=O)[O-])c1`, for which the inhibition is -2.2%.

On to `O=C(Cn1cc(C(=O)C2CC2)c2ccccc21)Nc1cccc(C(F)(F)F)c1`, for which the inhibition turned out to be 11.9%.

Consider `COc1ccc(CNC(=O)CSc2nnc3c(n2)[nH]c2ccc(F)cc23)cc1`, for which the inhibition is -12%.

`COc1ccccc1NC(=O)CSc1nnc2c(n1)[nH]c1ccc(C)cc12`: the inhibition is 7.39%.

With `O=C(NNC(=O)c1ccc(-n2cncn2)c([N+](=O)[O-])c1)c1ccc(Cl)cc1`, the inhibition was -21.4%.

`O=C(Cn1cc(C(=O)COc2ccccc2)c2ccccc21)Nc1cccc(C(F)(F)F)c1`: the inhibition was determined as 3.08%.

As to `CCN(CC)C(=O)C(=O)c1cn(CC(=O)Nc2cccc(C(F)(F)F)c2)c2ccccc12`, the inhibition was found to be 40.8%.
